Results pooled from the literature.
Each line is one published result; the experiments were not run side by side.
WDR5: WD repeat-containing protein 5 (WDR5, Homo sapiens, UniProt P61964)
OfChi-h: Chitinase (OfChi-h, Ostrinia furnacalis, UniProt Q4AE59)
SLC22A12: Solute carrier family 22 member 12 (SLC22A12, Homo sapiens, UniProt Q96S37)
F10: Coagulation factor X (F10, Homo sapiens, UniProt P00742)

| SMILES | target | test | setting | endpoint | result |
| --- | --- | --- | --- | --- | --- |
| O=C(NO)c1cncc(OS(=O)(=O)Oc2ccc(-n3ccnc3)cc2)c1 | Histone deacetylase 7 (HDAC7, Homo sapiens, UniProt Q8WUI4) | enzyme activity, inhibitor, fluorescence |  | IC50 | 5.07 µM |
| CCNC(=O)N1CCN(c2nc(NC3CCN(C(=O)[C@@H](CCc4ccc(OC)cc4)NC(=O)[C@@H]4CCCCN4C(=O)C(=O)C(C)(C)CC)CC3)nc(N(Cc3cnn(C)c3)C3CC3)n2)CC1 | Bromodomain-containing protein 9 (BRD9, Homo sapiens, UniProt Q9H8M2) | binding, SPR |  | Kd | > 10 µM |
| C[C@@H]1CN(c2ccc(-c3cc(C(=O)NCCOCCOCCOCCOCCNC(=O)Cn4cc(-c5[nH]cc(C(=O)N[C@@H](CC(N)=O)c6ccc(F)c(Cl)c6)c5-c5ccc(Cl)cc5F)cn4)ccc3F)cc2NC(=O)c2c[nH]c(=O)cc2C(F)(F)F)C[C@H](C)N1C | WDR5 | binding, SPR |  | Kd | 0.0375 µM |
| CN(C)c1nc(NCc2cccc(C(F)(F)F)c2)c(/N=N/c2ccc(Cl)cc2)c(N(C)C)n1 | OfChi-h | enzyme activity, inhibitor, fluorescence |  | IC50 | 0.3 µM |
| Cn1c(=O)c2c(ncn2C)n(C)c1=O | SLC22A12 | transporter uptake, inhibitor, radiometric | oocytes | IC50 | > 5000 µM |
| CC(=O)N[C@H]1Cc2ccc(cc2)OC/C=C/C[C@@H](C(=O)N[C@@H](CCCNC(=N)N)C(=O)c2nc3ccccc3s2)NC(=O)[C@H](CC(C)C)NC1=O | F10 | enzyme activity, inhibitor, absorbance | with preincubation | IC50 | 0.122 µM |
| C[C@@H]1CN(c2ccc(-c3cc(C(=O)NCCOCCOCCOCCOCCOCCOCCNC(=O)/C=C/c4[nH]cc(C(=O)N[C@@H](CC(N)=O)c5ccc(F)c(Cl)c5)c4-c4ccc(Cl)cc4F)ccc3F)cc2NC(=O)c2ccc(F)cc2C(F)(F)F)C[C@H](C)N1C | WDR5 | binding, SPR |  | Kd | 0.0808 µM |
| Nc1ncnc2c1ncn2[C@@H]1O[C@H](CO)[C@@H](O)[C@H]1O | SLC22A12 | transporter uptake, inhibitor, radiometric | oocytes | IC50 | > 10000 µM |
| C=CS(=O)(=O)c1ccc(Nc2nc(OCC3CCCCC3)c3nc[nH]c3n2)cc1 | Gasdermin-D (GSDMD, Homo sapiens, UniProt P57764) | binding, MST |  | Kd | 36.1 µM |
| CC(=O)N[C@H]1Cc2ccc(cc2)OC/C=C\CNC(=O)C[C@@H](C(=O)N[C@@H](CCCNC(=N)N)C(=O)c2nc3ccccc3s2)NC(=O)[C@H](CC(C)C)NC1=O | F10 | enzyme activity, inhibitor, absorbance | with preincubation | IC50 | 3.18 µM |
| CCCCc1ccc(CNc2nc(N(C)C)nc(N(C)C)c2/N=N/c2ccc(Cl)cc2)cc1 | OfChi-h | enzyme activity, inhibitor, fluorescence |  | Ki | 0.0194 µM |
